Results taken from publication PMC4878416 (Diabetes, 2016).

Tests used:
[1] = target: T1, DYRK2 (Homo sapiens, UniProt Q92630); assay: Human kinome profiling, DYRK2; assay type: biochemical
T1 sequence (Q92630 1-601): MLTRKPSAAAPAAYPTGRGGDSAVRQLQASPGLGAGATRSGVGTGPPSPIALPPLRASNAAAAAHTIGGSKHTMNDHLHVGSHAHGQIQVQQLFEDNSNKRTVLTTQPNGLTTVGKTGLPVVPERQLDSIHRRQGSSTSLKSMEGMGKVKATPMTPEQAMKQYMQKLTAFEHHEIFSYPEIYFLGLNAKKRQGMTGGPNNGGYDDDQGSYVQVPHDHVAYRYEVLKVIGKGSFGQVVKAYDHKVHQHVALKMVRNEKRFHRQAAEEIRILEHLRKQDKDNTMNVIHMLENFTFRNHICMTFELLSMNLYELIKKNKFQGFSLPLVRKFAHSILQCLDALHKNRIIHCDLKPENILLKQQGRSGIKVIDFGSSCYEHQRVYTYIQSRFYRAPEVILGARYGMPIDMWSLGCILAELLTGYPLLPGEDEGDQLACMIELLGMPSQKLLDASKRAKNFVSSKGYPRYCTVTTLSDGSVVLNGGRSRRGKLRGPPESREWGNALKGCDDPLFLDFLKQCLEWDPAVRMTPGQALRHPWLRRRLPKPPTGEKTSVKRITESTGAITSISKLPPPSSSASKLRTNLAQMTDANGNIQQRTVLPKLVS
Outline: (§1)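 Human kinases profiled by commercial providers under their standard protocols; ATP within 15 μmol/L of the apparent KM for each enzyme.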

[2] = target: CLK3 (Homo sapiens, UniProt P49761); assay: Human kinome profiling, CLK3; assay type: biochemical
Sequence of CLK3 (P49761 whole entry): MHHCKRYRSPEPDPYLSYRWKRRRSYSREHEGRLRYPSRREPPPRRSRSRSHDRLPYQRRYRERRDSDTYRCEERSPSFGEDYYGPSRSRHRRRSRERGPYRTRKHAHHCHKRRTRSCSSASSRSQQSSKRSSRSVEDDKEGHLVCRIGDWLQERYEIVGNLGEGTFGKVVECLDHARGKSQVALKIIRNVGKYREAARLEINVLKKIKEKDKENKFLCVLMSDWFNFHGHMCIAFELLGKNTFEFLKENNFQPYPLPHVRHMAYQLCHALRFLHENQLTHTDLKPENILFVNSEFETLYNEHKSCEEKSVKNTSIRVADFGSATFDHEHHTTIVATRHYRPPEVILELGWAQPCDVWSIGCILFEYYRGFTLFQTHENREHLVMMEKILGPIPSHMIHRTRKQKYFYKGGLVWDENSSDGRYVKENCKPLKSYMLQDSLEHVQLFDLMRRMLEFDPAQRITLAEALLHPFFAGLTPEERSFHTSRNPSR
Outline: as §1

[3] = system: endogenous NSG pancreatic islets β-cells; assay: β-cell proliferation in endogenous pancreatic islets of NSG mice; assay type: in vivo, mouse; details: 0.25 mg/kg/BW i.p. twice a week for 3 weeks, vs nontreated or sham-operated mice
Outline: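 Pancreata came from human islet-grafted NSG mice dosed i.p. with test compound (0.25 mg/kg, 50% DMSO) or vehicle twice weekly for 3 weeks. Mice then received BrdU 100 mg/kg i.p. for 3 days and were killed 6 h after the final injection. Sections were stained for insulin, BrdU and DAPI, and BrdU+ β-cells were quantified; n = 4; mean ± SEM; unpaired t test.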

[4] = target: CLK1 (Homo sapiens, UniProt P49759); assay: Human kinome profiling, CLK1; assay type: biochemical
Sequence of CLK1 (P49759 whole entry): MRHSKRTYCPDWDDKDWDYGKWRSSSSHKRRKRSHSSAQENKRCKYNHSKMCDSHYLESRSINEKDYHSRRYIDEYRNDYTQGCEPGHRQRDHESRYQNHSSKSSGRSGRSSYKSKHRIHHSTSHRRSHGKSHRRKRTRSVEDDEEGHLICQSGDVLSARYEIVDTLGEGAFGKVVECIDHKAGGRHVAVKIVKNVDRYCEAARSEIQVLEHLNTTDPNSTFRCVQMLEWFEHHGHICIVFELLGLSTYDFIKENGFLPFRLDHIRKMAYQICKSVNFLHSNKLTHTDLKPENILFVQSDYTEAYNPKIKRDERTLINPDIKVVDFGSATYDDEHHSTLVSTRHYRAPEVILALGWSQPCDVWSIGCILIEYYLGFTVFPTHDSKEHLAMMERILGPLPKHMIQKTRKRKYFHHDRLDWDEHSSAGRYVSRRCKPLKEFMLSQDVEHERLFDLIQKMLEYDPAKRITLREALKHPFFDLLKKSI
Outline: as §1

[5] = target: DYRK1A (Homo sapiens, UniProt Q13627); assay: Human kinome profiling, DYRK1A; assay type: biochemical; details: 100 nmol/L
[6] = system: p27KIP phosphorylation (S10); assay: Western blot of p27KIP phosphorylation; assay type: cell-based, rat; details: INS-1E cells, 24 or 48 h, 10 μmol/L harmine or 0.5 μmol/L 5-IT
Outline: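 Cells were treated after overnight attachment and lysed in RIPA buffer. Western blots were probed for p27KIP S10 phosphorylation, with actin as loading control.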

[7] = system: α-cells of endogenous mouse pancreas; assay: α-cell proliferation in endogenous mouse pancreas; assay type: in vivo; details: 0.25 mg/kg/BW i.p. twice a week for 3 weeks
[8] = system: primary rat neurons; assay: Proliferation of primary rat neurons in culture; assay type: cell-based
[9] = system: human β-cells; assay type: in vivo; details: 0.25 mg/kg/BW i.p. twice a week for 3 weeks, vs vehicle
Outline: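 NSG mice (male, 8–10 weeks old) were grafted with 1,000 IEQ of human islets under the kidney capsule. From 1 week post-graft they received test compound (0.25 mg/kg i.p., 50% DMSO) or vehicle twice weekly for 3 weeks, followed by BrdU 100 mg/kg i.p. for 3 days and sacrifice at 6 h. Graft sections were co-stained for insulin or PDX-1 with BrdU, Ki67 or pHH3. 1,000–2,000 β-cells were counted per animal; n = 3–4; mean ± SEM; unpaired t test.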

[10] = target: CLK2 (Homo sapiens, UniProt P49760); assay: Human kinome profiling, CLK2; assay type: biochemical
Sequence of CLK2 (P49760 whole entry): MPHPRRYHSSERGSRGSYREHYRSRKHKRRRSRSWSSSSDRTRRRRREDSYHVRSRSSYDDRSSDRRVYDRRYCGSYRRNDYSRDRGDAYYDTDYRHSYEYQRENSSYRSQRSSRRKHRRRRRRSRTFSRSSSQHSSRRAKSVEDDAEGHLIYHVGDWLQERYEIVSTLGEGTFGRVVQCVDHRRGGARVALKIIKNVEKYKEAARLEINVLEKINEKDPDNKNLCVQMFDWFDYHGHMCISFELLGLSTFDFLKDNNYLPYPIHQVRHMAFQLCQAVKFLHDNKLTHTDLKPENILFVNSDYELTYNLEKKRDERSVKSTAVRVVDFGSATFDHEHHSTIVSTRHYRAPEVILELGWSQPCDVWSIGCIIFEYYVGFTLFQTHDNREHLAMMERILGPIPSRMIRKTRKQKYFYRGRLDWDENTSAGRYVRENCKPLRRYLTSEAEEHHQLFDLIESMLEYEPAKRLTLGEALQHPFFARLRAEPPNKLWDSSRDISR
Outline: as §1

[11] = target: T2, DYRK3 (Homo sapiens, UniProt O43781); assay: Human kinome profiling, DYRK3; assay type: biochemical
T2 sequence (O43781 1-588): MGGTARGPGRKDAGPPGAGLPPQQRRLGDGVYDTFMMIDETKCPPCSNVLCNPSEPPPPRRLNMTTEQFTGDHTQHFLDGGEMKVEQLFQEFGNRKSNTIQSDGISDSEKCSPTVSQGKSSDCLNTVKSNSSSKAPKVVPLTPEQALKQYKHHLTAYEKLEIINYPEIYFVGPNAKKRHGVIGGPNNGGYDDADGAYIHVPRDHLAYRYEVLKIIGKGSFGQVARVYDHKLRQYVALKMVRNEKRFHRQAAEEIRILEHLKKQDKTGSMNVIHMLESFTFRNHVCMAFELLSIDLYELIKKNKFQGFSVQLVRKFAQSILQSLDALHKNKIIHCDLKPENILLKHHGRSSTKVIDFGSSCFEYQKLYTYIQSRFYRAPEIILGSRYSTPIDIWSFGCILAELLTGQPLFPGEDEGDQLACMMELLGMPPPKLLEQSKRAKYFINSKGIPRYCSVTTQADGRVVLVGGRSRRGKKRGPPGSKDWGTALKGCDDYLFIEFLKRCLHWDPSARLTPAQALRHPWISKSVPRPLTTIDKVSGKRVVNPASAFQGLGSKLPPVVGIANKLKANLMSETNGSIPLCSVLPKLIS
Outline: as §1

[12] = system: human β-cells; assay: EdU incorporation proliferation assay in dissociated human islet cells; assay type: cell-based
Outline: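 Human islets dissociated in Accutase (5,000 IEQ/mL, 37°C, 20 min), resuspended in CMRL complete medium and seeded at ~30,000 (96-well) or ~15,000 (384-well) cells per well. EdU was present throughout the 6-day treatment, including FK506 cotreatment. Cells were fixed (3% PFA), permeabilised (0.2% Triton X-100) and stained for C-peptide and DAPI. EdU+ β-cells were scored by automated imaging and manually; 4 wells, 9 fields each; mean ± SD; two-tailed t test vs DMSO.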

[13] = system: intact human islets; assay type: cell-based; details: intact islets of three donors, 1 μmol/L, 6 days
Outline: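 Intact islets from three donors received DMSO or 1 μmol/L test compound for 6 days, and expression was averaged geometrically. Fold changes were regressed by five-dimensional least squares against published expression data from sorted α, β, acinar, large-duct, small-duct and uncharacterised islet cells to estimate cell-mass changes. Significance was assessed by randomising the assignment of sorted replicate samples to cell types.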

remaining activity DYRK2 ([1]; 100 nmol/L): < 10%
IC50 ([1]; read-out: IC50 DYRK2, ATP within 15 μmol/L of apparent KM): 0.006 µM
remaining activity CLK3 ([2]; 100 nmol/L): < 10%
IC50 ([2]; read-out: IC50 CLK3, ATP within 15 μmol/L of apparent KM): 0.195 µM
remaining activity CLK1 ([4]; 100 nmol/L): < 10%
IC50 ([4]; read-out: IC50 CLK1, ATP within 15 μmol/L of apparent KM): 0.036 µM
remaining activity DYRK1A [5]: < 10%
remaining activity CLK2 ([10]; 100 nmol/L): < 10%
IC50 ([10]; read-out: IC50 CLK2, ATP within 15 μmol/L of apparent KM): 0.01 µM
remaining activity DYRK3 ([11]; 100 nmol/L): < 10%
IC50 ([11]; read-out: IC50 DYRK3, ATP within 15 μmol/L of apparent KM): 0.003 µM
SMILES: Nc1ncnc2c1c(I)cn2[C@@H]1O[C@H](CO)[C@@H](O)[C@H]1O [5-IT, 5-iodotubercidin]
increase in BrdU+ β-cells in endogenous NSG pancreatic islets [3]: ~2.5 fold
p27KIP phosphorylation [6]: decrease
α-cell proliferation in endogenous mouse pancreas, treated vs nontreated [7]: no significant alterations
effect on primary rat neurons in culture [8]: no effect
increase in BrdU incorporation in β-cells of human islet grafts ([9]; P < 0.01): approximately fivefold
increase in Ki67 staining of β-cells of human islet grafts ([9]; P < 0.05): approximately sixfold
increase in PDX1/BrdU double-positive cells in human islet grafts ([9]; P < 0.05): approximately fourfold
increase in PDX1/Ki67 double-positive cells in human islet grafts ([9]; P < 0.05): approximately sixfold
increase in pHH3 immunostaining of β-cells of human islet grafts ([9]; P < 0.05): ~10 fold
increase in β-cell proliferation in pair-matched islets ([12]; 6-day treatment, islets pair-matched to the WS-3 test): 20 fold
concentration of maximal effect on β-cell proliferation ([12]; 6 days of treatment): 1 µmol/L
increase in β-cell proliferation (EdU incorporation) ([12]; 6 days of treatment, dissociated human islet cells, maximal effect): 10- to 12 fold
increase in α-cell mass predicted by gene expression results ([13]; 95% CI 4.6–7.5): 6.1%
β-cell mass increase that could account for gene expression changes ([13]; 95% CI 5.8–9.2): 7.5%
